Compound activity as filed in PubChem BioAssay.
PolyA inh = polyadenylation inhibitors in yeast reporter cells, primary screen, luminescence, S. cerevisiae | S. cerevisiae SKY197-pL101 polyadenylation reporter, beta-gal luminescence; efflux-impaired pdr1/pdr3 knockout yeast; score 100 = 6 SD above DMSO | activity score, % at 12 µM | actives 0.02% (n = 300,000);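 active = lowest replicate activity score at least 50, where 100 means six control SD above control mean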;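 note: yeast exposed to compound for 9 h at 30 °C; higher score means more reporter readthrough which indicates perturbed polyadenylation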
Arrestin-AP2 inh = inhibitors of beta-arrestin/AP2 binding, primary screen, biochemical, GPCR trafficking, flow cytometry | AID 504490, 2011 | beta-arrestin 1 C-terminal peptide binding to AP2 beta2-adaptin appendage (human) | inhibition, % at 10 µM | actives 0.31% (n = 340,000) | FITC-arrestin peptide / GST-AP2 beads; AP2 beta2 appendage carries R879A mutation;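 active = inhibition above a set limit, near 3 SD of compounds lacking own fluorescence, cut at about 54% in these data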
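Material – GST-tagged AP2 beta2-adaptin appendage (R879A) on 4 µm glutathione beads · Probe or stimulus – fluorescein-tagged arrestin peptide at 50 nM final · Timing – 12 min plus 1 h, RT · Detection – bead flow cytometry, FITC channel · Read-out basis – inhibition as reduced fluorescein signal on beads, percent · Medium – PBS plus Tween 20 (0.05%) and BSA (0.1%)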
AHR activator = AHR activators, primary screen, cell-based, luminescence, luciferase reporter, human; AHR-responsive luciferase reporter cells; activation, % at 5 µM; actives 2.5% (n = 320,000); Aryl hydrocarbon receptor (Homo sapiens), P35869; AID 2796, 2010; in the data active = activation above about 47%
A3A deaminase = APOBEC3A ssDNA deaminase inhibitors, primary screen, selectivity assay for APOBEC3G inhibitor project, biochemical, FAM/TAMRA oligo cleavage fluorescence. actives 0.41% (n = 330,000). AID 493011, 2011. recombinant A3A, FAM/TAMRA ssDNA deamination fluorescence. DNA dC->dU-editing enzyme APOBEC-3A (Homo sapiens), P31941. inhibition, % at 20 µM;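 active = at least 40% inhibition at 20 µM here, with at most 30% in a related deaminase screen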
Target sequence (P31941 whole entry, looked up): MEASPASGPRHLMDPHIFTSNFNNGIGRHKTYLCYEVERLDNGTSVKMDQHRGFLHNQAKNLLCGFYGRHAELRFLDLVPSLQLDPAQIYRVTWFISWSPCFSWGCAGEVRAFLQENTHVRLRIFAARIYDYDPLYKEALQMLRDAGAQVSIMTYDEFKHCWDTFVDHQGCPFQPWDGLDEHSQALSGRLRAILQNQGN
APOBEC3G inh = APOBEC3G DNA deaminase inhibitors, primary screen, biochemical, fluorescence, single-stranded DNA substrate, uHTS | DNA dC->dU-editing enzyme APOBEC-3G (Homo sapiens), Q9HC16 | recombinant A3G, ssDNA deamination FAM/TAMRA fluorescence | inhibition, % at 20 µM | actives 0.28% (n = 330,000) | AID 493012, 2011;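 active = inhibition of at least 40% at 20 µM, with no more than 30% in the related APOBEC3A deaminase screen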
UCH37 DUB inh = inhibitors of human UCH37 deubiquitinase, primary screen, biochemical, Ub-AMC cleavage, fluorescence; purified proteasome/UCH37; actives 0.33% (n = 330,000); Ubiquitin carboxyl-terminal hydrolase isozyme L5 (Homo sapiens), Q9Y5K5; inhibition, % (no concentration beside the values);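 active = mean inhibition over replicate wells above about 20%, limit read from the data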
Target sequence (Q9Y5K5 whole entry, looked up): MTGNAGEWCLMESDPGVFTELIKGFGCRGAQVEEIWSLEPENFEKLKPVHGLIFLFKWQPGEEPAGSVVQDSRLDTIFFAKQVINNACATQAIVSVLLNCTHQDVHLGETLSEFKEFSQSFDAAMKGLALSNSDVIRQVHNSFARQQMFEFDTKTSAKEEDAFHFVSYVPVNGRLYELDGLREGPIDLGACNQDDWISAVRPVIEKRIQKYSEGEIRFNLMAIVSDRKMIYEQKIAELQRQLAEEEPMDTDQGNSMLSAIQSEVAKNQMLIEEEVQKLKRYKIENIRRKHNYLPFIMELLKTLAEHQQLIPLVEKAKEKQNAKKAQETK
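Test system – human UCH37 enzyme supplied as purified proteasome complex · Incubation – 30 min preincubation with enzyme, 25 min cleavage at room temperature · Detection – AMC fluorescence from Ub-AMC cleavage, excitation 355 nm, emission 460 nm · Benchmarks – no-proteasome wells (full inhibition) and compound-free wells (no inhibition)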
A3A conf = APOBEC3A deaminase inhibitors, retest, confirmation, selectivity assay for APOBEC3G inhibitor project, biochemical, single concentration, fluorescence readout; inhibition, % at 20 µM; actives 63% (n = 1,400); AID 493151, 2011; shares compounds with A3A deaminase; recombinant A3A, ssDNA deaminase UDG fluorescence assay;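 active = inhibition reaching a set limit, 80% of the first screen's cutoff, at 20 µM in any replicate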
UDG ctr A3A = E. coli UDG inhibitors, confirmation, counter-screen for APOBEC3A inhibitor project, biochemical, single concentration, fluorescence, FAM/TAMRA oligo. 1,000 tested, under 10 active. UDG counterscreen, FAM/TAMRA uracil oligo fluorescence. inhibition, % at 20 µM. shares compounds with A3A deaminase; call rule not given here
Of the large screens only hits and unclear results are named; the others gave an inactive call (follow-up assays come after a bar, where shown). Hits are enriched below; roughly 3.4% of the tested compounds scored in any of these assays.

O=C(CON=Cc1cccc([N+](=O)[O-])c1)NC1CCCCC1	none (no result: PolyA inh, Arrestin-AP2 inh, AHR activator, A3A deaminase, APOBEC3G inh)
CCC(=NNC(=O)CNc1ccc(Cl)cc1C)c1ccccc1	none (no result: PolyA inh, Arrestin-AP2 inh, AHR activator, A3A deaminase, APOBEC3G inh)
Cc1cc(=O)oc2c1c(C)nn2-c1nn[nH]n1	A3A deaminase 58.8 | A3A conf 72.2 | UDG ctr A3A inactive
COc1ccc(C2=NS(=O)(=O)N(C)C(C(=O)Nc3ccc4c(c3)OCO4)=C2)cc1	none (no result: PolyA inh)
CN(C)C=Nc1ncc(C(=O)c2ccc(Cl)cc2)s1	none (no result: PolyA inh, Arrestin-AP2 inh, AHR activator, A3A deaminase, APOBEC3G inh)
COCCN1C(=NCCCOC(C)C)N[C@@H](c2ccccc2)C(C(=O)OC)=C1C	A3A deaminase 62 | A3A conf 67 | UDG ctr A3A inactive
Cn1c(SCC(=O)NCc2ccc(F)cc2)ncc(C(=O)Nc2ccccc2)c1=O	none
Cn1c(SCC(=O)N2CCOCC2)nnc1-c1cccc(NC(=O)c2ccccc2)c1	A3A deaminase 64 | A3A conf 66 | UDG ctr A3A inactive
O=C(O)C/C(=C\c1cc(Cl)c2c(c1)OCO2)c1nc2ccccc2s1	A3A deaminase 45 (no result: UCH37 DUB inh) | A3A conf 38 | UDG ctr A3A inactive
O=C(NCCC1=CCCCC1)C1CCN(S(=O)(=O)c2ccccc2)CC1	none
COC(=O)\C(C(C)=O)=C(/C=C/C=C/N(C)C)N(C)C	A3A deaminase 47.4 | A3A conf 35.5
Cc1ccc(S(=O)(=O)N2CCN(C(=O)COC(=O)CCOc3ccccc3C)CC2)c(C)c1	A3A deaminase 47 (no result: PolyA inh, AHR activator) | A3A conf 62 | UDG ctr A3A inactive
CC(=NNc1cccc(C(=O)O)c1)c1ccc2c(c1)Nc1ccccc1S2	none (no result: PolyA inh, Arrestin-AP2 inh, AHR activator, A3A deaminase, APOBEC3G inh)
Cc1ccc(S(=O)(=O)Nc2ccc(Br)cc2C=Nn2cnnc2)cc1	none (no result: PolyA inh, Arrestin-AP2 inh, AHR activator, A3A deaminase, APOBEC3G inh)
Oc1ccc(Br)cc1C=NN1CCN(Cc2cccc3ccccc23)CC1	none (no result: PolyA inh, Arrestin-AP2 inh, AHR activator, A3A deaminase, APOBEC3G inh)
Cc1nnc2sc(COc3ccccc3)nn2c1=O	none
C=CCNC(=O)C12CC3(C)CC(C)(CC(C)(C3)C1)C2	none
C[N+]1(CC(O)c2ccccc2)CCCCCC1 (stereo unspecified)	A3A deaminase 69 | A3A conf 64 | UDG ctr A3A inactive
COc1ccc(NC(=O)COC(=O)c2cc3c(s2)CCC3)cc1	A3A deaminase 40.5 (no result: PolyA inh) | A3A conf 32.5 | UDG ctr A3A inactive
Fc1ccc(C2=NOC(c3nnc(-c4ccccc4)o3)C2)cc1 (stereo unspecified)	none
COc1cccc(C(=O)N/N=C/c2ccc(Oc3ccc([N+](=O)[O-])cn3)c(OC)c2)c1	A3A deaminase 59.2 (no result: UCH37 DUB inh) | A3A conf 61.6 | UDG ctr A3A inactive
CC(=O)OC(C[N+]1(C)CCCCCC1)c1ccccc1 (stereo unspecified)	A3A deaminase 79 | A3A conf 69 | UDG ctr A3A inactive
c1ccc(Sc2cccc3ccccc23)c(CNC2=NCCN2)c1	A3A deaminase 58.4 | A3A conf 75.4 | UDG ctr A3A inactive
CCN(CC)c1cc(C)c2ccccc2n1	A3A deaminase 57.4 | A3A conf inactive
Nn1c(Cc2ccccc2F)n[nH]c1=S	none
C=CCN=C1N[C@@H](c2ccccc2)C(C(=O)OC)=C(C)N1CCOC	A3A deaminase 51 | A3A conf 71 | UDG ctr A3A inactive
Cc1n[nH]c(C)c1S(=O)(=O)N1CCC(C(=O)N2CCn3c2nc2ccccc23)CC1	A3A deaminase 98 | A3A conf inactive | UDG ctr A3A inactive
O=[N+]([O-])c1cc(-c2cnc3ccccc3n2)ccc1Cl	none
NC(=O)c1ccc(NC(=O)COC(=O)c2cc3c(s2)CCC3)cc1	A3A deaminase 54.8 (no result: PolyA inh) | A3A conf 42.9 | UDG ctr A3A inactive
CCCCN(C(=O)c1ccco1)C1CCS(=O)(=O)C1 (stereo unspecified)	A3A deaminase 65.0 | A3A conf inactive | UDG ctr A3A inactive
COc1cc(OC)cc(-c2nnc(SCC(=O)N(C(C)C)C(C)C)o2)c1	A3A deaminase 90 | A3A conf inactive | UDG ctr A3A inactive
CC(=NNC(=O)c1ccncc1)c1ccc(N(C)C)cc1	none (no result: PolyA inh, Arrestin-AP2 inh, AHR activator, A3A deaminase, APOBEC3G inh)
CNC(=O)CSc1nc2nc(C)cc(C)n2n1	none
CSC1=NSC2=NC(=O)/C(=C/c3coc4ccc(O)cc4c3=O)C(=N)N12	A3A deaminase 45.1 (no result: PolyA inh) | A3A conf 36.1 | UDG ctr A3A inactive
COCCn1c(C)cc(C(=O)COC(=O)c2cc3c(s2)CCC3)c1C	A3A deaminase 43.2 | A3A conf 27.3 | UDG ctr A3A inactive
C#CCSc1nc(Cc2ccc(Cl)cc2)nc2ccccc12	A3A deaminase 48 | A3A conf inactive | UDG ctr A3A inactive
C=CCn1cnc2c(nnn2-c2cc(C)cc(C)c2)c1=O	none
NC(Cc1ccc([N+](=O)[O-])cc1)=NOC(=O)c1ccccc1F	none (no result: PolyA inh, Arrestin-AP2 inh, AHR activator, A3A deaminase, APOBEC3G inh)
N#Cc1c(-c2cccc(Br)c2)cc(-c2cccnc2)nc1N	none
CCCCc1n[nH]c2c1C(=NO)CC(c1ccccc1)C2 (stereo unspecified)	none (no result: PolyA inh, Arrestin-AP2 inh, AHR activator, A3A deaminase, APOBEC3G inh)
Cc1cccc(NC(=O)CNC(=O)Cn2ncc(Cl)c(Cl)c2=O)c1C	A3A deaminase 49 (no result: PolyA inh) | A3A conf 38 | UDG ctr A3A inactive
COC(=O)c1ccc(Cn2c(C)cc(C)[n+]2C)o1	A3A deaminase 52 | A3A conf 72 | UDG ctr A3A inactive
COc1ccc2[nH]c(=O)c(CN(C(=O)c3ccco3)C(C)C)cc2c1	A3A deaminase 56 | A3A conf 61 | UDG ctr A3A inactive
CCn1cc(-c2cc(C(F)(F)F)n3nc(C(=O)O)cc3n2)c(C)n1	A3A deaminase 54 | A3A conf 29 | UDG ctr A3A inactive
